PfGluPho inh – PfG6PD (Plasmodium falciparum) enzyme inhibition; PfGluPho enzyme, NADPH resazurin-diaphorase fluorescence; actives 0.78% (n = 350,000); AID 504690; inhibition, % at 20 µM;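 active = inhibition reaching at least a set limit at 20 µM in the primary screen, cut at about 59% in these data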
Diaph act CS – counter-screen for diaphorase-based assays: diaphorase activators and chemical reducers | Diaphorase/resazurin coupled assay, resorufin fluorescence, 16 min; hits give high values; 1 = vehicle wells, 0 = NADH-free wells | activation factor at 20 µM | actives 0.005% (n = 190,000) | AID 1229;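 active = diaphorase activity raised at least twofold by the compound at 20 µM; inactive = activation factor below 2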
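Material: bacterial diaphorase enzyme (C. kluyveri); amount: enzyme 0.07 U/mL final; reagent: NADH substrate 0.114 mM plus resazurin dye 0.1 mM, final; doses: single compound dose of 20 µM, 1% DMSO final; timing: 16 min enzyme reaction, ambient temperature; measured by: fluorescence of resorufin, 544 nm excitation, 590 nm emission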
HKDC1 inh – blocks human hexokinase HKDC1 activity; Q2TB90; recombinant HKDC1, G6PDH/diaphorase resazurin coupled fluorescence; inhibition, % at 20 µM; actives 0.16% (n = 340,000); AID 493160;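 active = inhibition above about 35% when tested at 20 µM, limit read from the data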
Target sequence (Q2TB90 whole entry, looked up): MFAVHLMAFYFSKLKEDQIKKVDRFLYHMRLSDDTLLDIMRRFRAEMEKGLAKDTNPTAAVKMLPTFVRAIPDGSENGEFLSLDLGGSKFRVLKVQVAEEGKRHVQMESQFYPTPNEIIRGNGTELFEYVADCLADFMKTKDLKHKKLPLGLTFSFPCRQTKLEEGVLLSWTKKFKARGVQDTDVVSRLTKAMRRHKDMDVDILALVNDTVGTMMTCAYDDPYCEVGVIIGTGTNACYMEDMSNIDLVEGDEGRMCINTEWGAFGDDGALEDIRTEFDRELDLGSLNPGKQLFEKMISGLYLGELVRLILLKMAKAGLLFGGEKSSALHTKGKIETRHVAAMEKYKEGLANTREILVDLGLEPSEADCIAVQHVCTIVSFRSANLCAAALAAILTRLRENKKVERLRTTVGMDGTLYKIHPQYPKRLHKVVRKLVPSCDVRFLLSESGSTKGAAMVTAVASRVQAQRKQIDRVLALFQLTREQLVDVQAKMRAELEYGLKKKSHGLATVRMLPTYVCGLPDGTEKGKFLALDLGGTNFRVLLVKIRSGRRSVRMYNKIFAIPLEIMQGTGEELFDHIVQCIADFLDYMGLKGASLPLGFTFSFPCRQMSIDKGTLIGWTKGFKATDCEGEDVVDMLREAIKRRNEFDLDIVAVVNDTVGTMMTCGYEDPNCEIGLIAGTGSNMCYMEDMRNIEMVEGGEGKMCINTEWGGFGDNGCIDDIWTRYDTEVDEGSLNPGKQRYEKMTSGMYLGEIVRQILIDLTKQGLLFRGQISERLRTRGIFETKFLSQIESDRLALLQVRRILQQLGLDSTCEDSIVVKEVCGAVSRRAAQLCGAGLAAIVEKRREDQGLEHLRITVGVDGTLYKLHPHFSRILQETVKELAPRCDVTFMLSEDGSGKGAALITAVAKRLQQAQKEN
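Assay system: recombinant HKDC1 hexokinase; detection: coupled resazurin fluorescence, excitation 525 nm, emission 613 nm; benchmarks: DMSO-plus-enzyme-mix negative control, buffer-substituted positive control; compound dosing: single 20 µM dose; schedule: 90 min at room temperature in dark; also added: glucose plus 1 mM ATP as hexokinase substrates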
Diaphorase inh – counter-screen for diaphorase-based assays: diaphorase inhibitors and chemical oxidizers | diaphorase resazurin-to-resorufin fluorescence, NADH, 16 min; bacterial (C. kluyveri) enzyme, not human | inhibition, % at 20 µM | actives 0.69% (n = 190,000) | AID 1217;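 active = primary screen inhibition at 20 µM above a set limit, cut at about 50% in these data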
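Benchmarks: positive control wells lacking NADH, neutral wells with DMSO only. System: bacterial diaphorase enzyme (C. kluyveri). Input: 0.14 U/mL diaphorase, enzyme working solution. Detection: resorufin fluorescence, excitation 544 nm, emission 590 nm. Times: 16-min room-temperature incubation before reading.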
G6PDH counter – counter-screen for G6PDH assay hits: L. mesenteroides G6PDH inhibition; Purified L. mesenteroides G6PDH, diaphorase/resazurin coupled fluorescence, 45 min; inhibition, % at 5 µM; actives 0.12% (n = 200,000); in the data active = inhibition above about 50%
Numbers stand for hits; n = inactive; x = not tested or not shown. In the library only some 1.2% were active in any assay of this set; here they are far more common.

SMILES	PfGluPho inh	Diaph act CS	HKDC1 inh	Diaphorase inh	G6PDH counter
COC(=O)c1c(NC(=O)c2ccc(C)cc2)csc1C	n	x	n	x	x
NS(=O)(=O)c1ccc(O)c(N2C(=O)c3cccc4c(C(=O)O)ccc(c34)C2=O)c1	n	n	n	n	n
O=C1c2c([N+](=O)[O-])cc([N+](=O)[O-])cc2S(=O)N1Cc1ccccc1 (stereo unspecified)	62	n	n	n	n
Cc1cccc(NC(=S)NC(C)C(c2cccs2)N2CCN(C)CC2)c1C (stereo unspecified)	n	x	n	x	x
COc1ccc(F)cc1C(=O)C1CCCN(Cc2cccn2-c2cccnc2)C1 (stereo unspecified)	n	n	n	94	n
CCn1c(C)c(C(C)=O)c(N2CCCC2)nc1=S	n	n	n	57	n
CCCCCCCCCCCCCCCC[n+]1ccc(/C=N/O)cc1	n	2	n	n	n
O=C1C=CC(=O)C(CNc2ccc(C(=O)OCc3ccccc3)cc2)=C1	75	x	47	x	x
COc1cc(CNc2ccc3[nH]c(=O)[nH]c3c2)ccc1OCC(=O)NC(C)(C)C	n	n	n	69	n
COc1cc(CN2CC(=O)N(c3cccc(Cl)c3C)C2=S)cc(OC)c1OC	n	x	n	x	x
N#Cc1c(-c2ccccc2)nc(-c2cccnc2)[nH]c1=O	n	x	n	x	x
CCN(CC)C(=O)CSc1nc2c(sc(=S)n2-c2ccccc2)c(=O)n1Cc1ccco1	n	n	n	51	n
C=CCn1c(C)c(C(C)=O)c(N2CCCC2)nc1=S	n	n	n	56	n
CCOC(=O)c1ccccc1NS(=O)(=O)c1ccc(C)cc1	n	n	n	n	n
COC(=O)c1c(NC(=O)CSc2nc3ccccc3c(=O)n2Cc2ccco2)sc(C)c1C	n	n	n	n	n
COc1ccc(CNC(=O)Cn2cccc2C(=O)c2ccccc2)cc1	n	x	n	x	x
O=C(CN1C(=O)/C(=C2/SC(=S)N(CCS(=O)(=O)O)C2=O)c2ccccc21)Nc1cccc(C(F)(F)F)c1	n	x	36	x	x
Cc1ccc(C(=O)N/C(=C/C=C\c2ccccc2)C(=O)NCc2ccco2)cc1	n	n	n	n	n
COc1ccc(OC)c(-c2c3cc(O)c(=O)cc-3oc3cc(O)c(O)cc23)c1	n	n	n	88	n
CCN(CC)c1ccc(NC2=C(Cl)C(=O)c3ccccc3C2=O)cc1	n	n	n	n	n
CC(C)(C)C1=CC(=O)C(=O)C(C(C)(C)C)=C1	111	n	n	73	n
CSC(=S)N/N=C/c1ccccc1	n	n	n	73	n
Cc1nn(CCC(=O)NNC(=S)Nc2ccc([N+](=O)[O-])cc2)c(C)c1[N+](=O)[O-]	n	n	n	86	n
O=C(c1ccc(S(=O)(=O)N2CCC(c3nc4ccccc4[nH]3)CC2)cc1)N1CCOCC1	n	n	n	64	n
C=CCOc1cccc(NC(=O)c2ccccc2SC)c1	n	n	n	n	n
SMILES	PfGluPho inh	Diaph act CS	HKDC1 inh	Diaphorase inh	G6PDH counter
O=C(Cn1nc(C(F)F)cc1C(F)F)NNC(=S)Nc1ccc([N+](=O)[O-])cc1	n	n	n	52	n
O=C(Cc1ccc(Br)cc1)Nc1cccc(Cl)c1	n	n	n	n	n
CSc1nnc(-c2ccco2)c(-c2ccco2)n1	n	n	n	61	n
COCCN1CCN(C(=O)C2CCC(=O)N(CCc3ccccc3)C2)CC1 (stereo unspecified)	n	x	n	x	x
O=C(N/N=C/c1ccc(Cl)cc1)Nc1ccccc1	n	n	n	n	n
O=C(NN=Cc1cccc([N+](=O)[O-])c1)c1cccc2ccccc12	n	x	n	x	x
CCCCN(C)C(=O)c1ccc2c(c1)S(=O)(=O)c1ccccc1C2=O	n	x	n	x	x
COc1ccc(C(=O)CSc2nnc(-c3ccco3)c(-c3ccco3)n2)cc1	n	n	n	62	n
COC(=O)c1c(NC(=O)CSc2nnc(-c3ccco3)n2Cc2ccccc2)sc(C)c1C	n	n	n	57	n
O=c1cc2oc3cc(O)c(O)cc3c(-c3ccccc3O)c-2cc1O	n	x	n	x	x
C=CCn1c(SCC(=O)c2ccc(O)c(O)c2)nnc1-c1ccccc1OC	n	n	n	64	n

Source: PubChem (Sanford-Burnham Center for Chemical Genomics)
